# Data as given in ChEMBL document CHEMBL2157983 (Bioorg Med Chem Lett, 2011).
# Experiments:
# V79 [1] = test: Antiproliferative activity against Chinese hamster V79 cells transfected with Escherichia coli nitroreductase nfsB assessed as reduction in cell number after 72 hrs; format: functional, cell-based; conditions: Cricetulus griseus, V79, 72 h
# Summary of the method: (§1)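 V79 cells carrying vector only served as the control line. The NTR+ line carried a bicistronic construct encoding E. coli nfsB with a puromycin selection marker. Cells were exposed to drug for 72 h. […] The ratio is IC50 in NTR− cells divided by IC50 in NTR+ cells.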
# V79 [2] = test: Ratio of IC50 for Chinese hamster V79 cells to IC50 for Chinese hamster V79 cells transfected with Escherichia coli nitroreductase nfsB; design: species or system Cricetulus griseus; summary of the method: as §1
# SK-OV-3 [3] = test: Antiproliferative activity against human SKOV3 cells after 18 hrs assessed as reduction in cell number; format: functional, cell-based; conditions: SK-OV-3, 18 h
# Summary of the method: (§2)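 Untransfected parental SKOV3 cells were compared with SKOV3 cells expressing E. coli nfsB. Drug exposure lasted 18 h. […] The ratio is IC50 in NTR− cells divided by IC50 in NTR+ cells.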
# SK-OV-3 [4] = test: Antiproliferative activity against human SKOV3 cells transfected with Escherichia coli nitroreductase nfsB assessed as reduction in cell number after 18 hrs; format: functional, cell-based; conditions: SK-OV-3, 18 h; summary of the method: as §2
# SK-OV-3 [5] = test: Ratio of IC50 for human SKOV3 cells to IC50 for human SKOV3 cells transfected with Escherichia coli nitroreductase nfsB; format: functional; summary of the method: as §2
# V79 [6] = test: Antiproliferative activity against Chinese hamster V79 cells assessed as reduction in cell number after 72 hrs; format: cell-based; conditions: Cricetulus griseus, V79, 72 h; summary of the method: as §1
# Trypanosoma brucei [7] = test: Activity of Trypanosoma brucei NTR assessed as NADH oxidation per mg of protein
# Summary of the method: (§3)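 Substrate activity reported as the initial velocity of NADH oxidation (nmol/min/mg) with either E. coli nfsB or T. brucei nitroreductase (TbNTR). The reaction was followed by the change in absorbance at 340 nm.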
# Escherichia coli = test: Activity of Escherichia coli nitroreductase nfsB assessed as NADH oxidation per mg of protein; summary of the method: as §3
# SK-OV-3 [8] = test: Antiproliferative activity against human SKOV3 cells with mixed population of 25% NTR(+) cells and 75% NTR(-) cells assessed as bystander effect by measuring mixed population of NTR(+) and NTR (-) cells to produce an IC50 midway on log scale between those in either NTR(+) or NTR(-) cells alone after 18 hrs; format: functional
# Summary of the method: (§4)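 Drug exposure lasted 18 h. BE50 is the percentage of NTR+ cells in the mix needed to give an IC50 at the log-scale (geometric) midpoint between the IC50s of pure NTR+ and pure NTR− cultures.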
# Leishmania major = test: Trypanocidal activity against Leishmania major promastigote forms infected in sandfly gut assessed as inhibition of parasite growth; format: functional, organism-based
# SK-OV-3 [9] = test: Antiproliferative activity against human SKOV3 cells with mixed population of 25% NTR(+) cells and 75% NTR(-) cells assessed as reduction in cell number after 18 hrs; format: functional, cell-based; conditions: SK-OV-3, 18 h; summary of the method: as §4
# Trypanosoma brucei [10] = test: Trypanocidal activity against of Trypanosoma brucei bloodstream trypomastigote forms assessed as inhibition of parasite growth; format: functional, organism-based
# Trypanosoma brucei [11] = test: Ratio of 4-nitrobenzyl phosphoramide mustard IC50 to compound IC50 for Trypanosoma brucei bloodstream trypomastigote forms; format: functional
Structure (SMILES),IC50 (V79 [1]) [µM],Ratio IC50 (V79 [2]),IC50 (SK-OV-3 [3]) [µM],IC50 (SK-OV-3 [4]) [µM],Ratio IC50 (SK-OV-3 [5]),IC50 (V79 [6]) [µM],Activity (Trypanosoma brucei [7]) [nmol/min],Activity (Escherichia coli) [nmol/min],Activity (SK-OV-3 [8]) [%],IC50 (Leishmania major) [µM],IC50 (SK-OV-3 [9]) [µM],IC50 (Trypanosoma brucei [10]) [µM],Ratio IC50 (Trypanosoma brucei [11])
NC(=O)c1cc([N+](=O)[O-])ccc1COP(N)(=O)N(CCCl)CCCl (centres undefined),0.04,>2500,> 100,0.8,>125,> 100,–,–,–,–,–,–,–
NP(=O)(OCc1ccc([N+](=O)[O-])cc1)N(CCCl)CCCl (centres undefined),0.0008,73750,943,0.099,9520,59,246,1280,5.6,> 30,0.98,> 10,–
COc1cc(COP(N)(=O)N(CCCl)CCCl)ccc1[N+](=O)[O-] (centres undefined),0.003,16000,641,0.44,1460,48,0,2440,–,> 30,–,> 10,–
NP(=O)(OCc1ccccc1[N+](=O)[O-])N(CCCl)CCCl (centres undefined),0.18,>556,> 1000,5.23,>190,> 100,19,256,–,> 30,–,> 10,–
NP(=O)(OCc1ccc([N+](=O)[O-])cc1Cl)N(CCCl)CCCl (centres undefined),0.002,13100,140,0.12,1120,26,–,–,3.2,3.1,0.54,9.14,425
NP(=O)(OCc1ccc([N+](=O)[O-])cc1C(F)(F)F)N(CCCl)CCCl (centres undefined),0.004,12500,172,0.31,570,50,–,–,2.8,5.88,1.01,7.97,–
C[C@H](OP(N)(=O)N(CCCl)CCCl)c1ccc([N+](=O)[O-])cc1 (some centres undefined),0.002,32500,> 1000,0.49,>2000,65,52,916,–,> 30,–,> 10,–
NP(=O)(OCc1c(F)cc([N+](=O)[O-])cc1F)N(CCCl)CCCl (centres undefined),0.0008,20880,257,0.17,1520,17,1450,–,9.2,1.29,1.37,0.99,485
NP(=O)(OCc1ccc([N+](=O)[O-])cc1)N(CCBr)CCBr (centres undefined),0.0001,60000,1100,0.09,12244,6,–,–,–,–,–,–,–
NC(=O)c1cc(COP(N)(=O)N(CCCl)CCCl)ccc1[N+](=O)[O-] (centres undefined),0.03,>3330,> 1000,6.75,>150,> 100,–,211,–,–,–,–,–
COc1cc([N+](=O)[O-])ccc1COP(N)(=O)N(CCCl)CCCl (centres undefined),0.0005,82000,–,–,–,41,239,6980,–,15.6,–,> 10,–
COC(=O)c1cc(COP(N)(=O)N(CCCl)CCCl)ccc1[N+](=O)[O-] (centres undefined),0.1,690,435,0.43,1000,69,–,167,–,–,–,–,–
C[C@@H](OP(N)(=O)N(CCCl)CCCl)c1ccc([N+](=O)[O-])cc1 (some centres undefined),0.002,28500,> 1000,0.28,>3500,57,34,1400,–,> 30,–,> 10,–
NP(=O)(OCc1ccc([N+](=O)[O-])cn1)N(CCCl)CCCl (centres undefined),0.009,8333,–,–,–,75,–,–,–,8.3,–,–,–
NP(=O)(OCc1ccc([N+](=O)[O-])cc1F)N(CCCl)CCCl (centres undefined),0.0004,122750,266,0.08,3290,49,–,–,3.9,4.72,0.37,9.54,–
NC(=O)Cc1cc([N+](=O)[O-])ccc1COP(N)(=O)N(CCCl)CCCl (centres undefined),0.05,>2000,> 100,1.1,>90,> 100,–,–,–,–,–,–,–
Cc1cc(COP(N)(=O)N(CCCl)CCCl)ccc1[N+](=O)[O-] (centres undefined),0.003,16000,477,0.45,1060,48,158,894,–,> 30,–,> 10,–
NP(=O)(OCc1ccc([N+](=O)[O-])c(F)c1)N(CCCl)CCCl (centres undefined),0.003,16000,246,0.21,1200,48,1120,–,4.2,9.05,0.48,> 10,–
NP(=O)(OCc1cccc([N+](=O)[O-])c1)N(CCCl)CCCl (centres undefined),0.26,>385,947,55,17,> 100,369,683,–,> 30,–,> 10,–
